Results published in ChEMBL document CHEMBL4428107 (Bioorg Med Chem, 2016).

Columns and labels:
Histone deacetylase 2 = Histone deacetylase 2 (Homo sapiens, UniProt Q92769); assay: Inhibition of full length recombinant human HDAC2 expressed in baculovirus expression system using fluorogenic peptide RHKK(Ac) as substrate by fluorescence assay
HCT-116 = assay: Antiproliferative activity against human HCT116 cells assessed as reduction in cell viability after 72 hrs by MTS-PMS assay; format: functional; conditions: Homo sapiens, HCT-116, 72 h
Outline: (§1)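 MTS-PMS viability test. Cells were seeded at 3,000/well and left 24 h at 37 °C, 5% CO2, then exposed to compound for 72 h. Screening was at 50 μM for HCT116 and MCF-7 and […], with final DMSO ≤1%. MTS:PMS was mixed 20:1, added for 3 h, and absorbance read at 490 nm. At least two independent runs were done, each in triplicate.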

MCF7 = assay: Antiproliferative activity against human MCF7 cells assessed as reduction in cell viability after 72 hrs by MTS-PMS assay; conditions: MCF7, 72 h
MDA-MB-231 = assay: Antiproliferative activity against human MDA-MB-231 cells assessed as reduction in cell viability after 72 hrs by MTS-PMS assay; format: functional; conditions: MDA-MB-231, 72 h; outline: as §1
MOLT-4 = assay: Antiproliferative activity against human MOLT4 cells assessed as reduction in cell viability after 70 hrs by Quanti-blue assay; format: functional; conditions: Homo sapiens, MOLT-4, 70 h
Outline: (§2)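 Quanti-Blue viability kit. HuT-78 and Molt-4 cells were grown in RPMI-1640 and seeded at 10^5 cells/mL. Compounds were screened at 50 μM for 70 h, with detection reagent present for the final 2 h. Fluorescence was read at ex 530/em 590 nm. IC50 from dose-response came from linear regression. Three independent runs.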

HuT78 = assay: Antiproliferative activity against human HUT78 cells assessed as reduction in cell viability after 70 hrs by Quanti-blue assay; format: functional; conditions: Homo sapiens, HuT78, 70 h; outline: as §2
[1] = Antiproliferative activity against human PBMC assessed as reduction in cell viability after 70 hrs by Quanti-blue assay; format: cell-based
Outline: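 QB fluorescence viability assay; hPBMCs purified by density centrifugation from purchased human blood, stored frozen, resuspended in RPMI-1640 with 10% heat-inactivated FBS, HEPES, pyruvate, non-essential amino acids and BME; seeded at 10^6 cells/mL. Compounds at 50 μM, 70 h plus 2 h with detection reagent; λex 530/λem 590 nm. Three independent repeats.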

[2] = Immunomodulatory activity in human TALL-104 cells assessed as effect on degranulation by measuring augmentation of CD3-stimulated anti-LAMP fluorescence at 100 uM preincubated for 30 mins followed by anti-LAMP addition and incubated for 50 mins in the dark by flow cytometric analysis relative to control; format: functional

Chain of Histone deacetylase 2 (Q92769 whole entry): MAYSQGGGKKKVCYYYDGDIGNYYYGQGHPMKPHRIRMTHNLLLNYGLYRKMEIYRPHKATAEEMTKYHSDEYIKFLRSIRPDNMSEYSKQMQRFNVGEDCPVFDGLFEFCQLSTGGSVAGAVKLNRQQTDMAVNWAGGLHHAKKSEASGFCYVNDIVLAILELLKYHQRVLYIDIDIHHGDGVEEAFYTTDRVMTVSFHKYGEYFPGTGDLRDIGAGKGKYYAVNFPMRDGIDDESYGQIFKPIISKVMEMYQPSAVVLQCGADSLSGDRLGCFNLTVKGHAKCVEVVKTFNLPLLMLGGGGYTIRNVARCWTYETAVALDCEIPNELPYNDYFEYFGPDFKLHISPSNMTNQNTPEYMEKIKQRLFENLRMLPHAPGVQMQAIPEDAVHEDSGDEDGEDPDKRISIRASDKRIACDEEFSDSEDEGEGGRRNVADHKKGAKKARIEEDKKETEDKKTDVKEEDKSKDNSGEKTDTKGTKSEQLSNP

| Structure (SMILES) | IC50 (Histone deacetylase 2) [µM] | GI50 (HCT-116) [µM] | GI50 (MCF7) [µM] | GI50 (MDA-MB-231) [µM] | GI50 (MOLT-4) [µM] | GI50 (HuT78) [µM] | GI50 at 70 h [1] [µM] | Activity [2] [%] |
| --- | --- | --- | --- | --- | --- | --- | --- | --- |
| CCOC(=O)NCCCC(=O)OCCc1ccccc1 | > 1 | > 50 | > 50 | > 50 | > 50 | > 50 | > 50 | 88 |
| O=C(CCCNC(=O)OCc1ccccc1)NCCc1ccccc1 | > 1 | > 50 | > 50 | > 50 | > 50 | > 50 | > 50 | 79 |
| CCOC(=O)NCCCC(=O)Nc1ccc(O[Si](C)(C)C(C)(C)C)cc1 | > 1 | > 50 | 13.8 | > 50 | > 50 | > 50 | > 50 | 171 |
| CC(C)(C)CC(=O)NCCCC(=O)NCCc1ccccc1 | > 1 | > 50 | > 50 | > 50 | > 50 | > 50 | > 50 | 73 |
| CCOC(=O)NCCCC(=O)NCCNC(=O)OC(C)(C)C | > 1 | > 50 | > 50 | > 50 | > 50 | > 50 | > 50 | 95 |
| CCOC(=O)NCCC(=O)NCCc1ccccc1 | > 1 | > 50 | > 50 | > 50 | > 50 | > 50 | > 50 | 91 |
| O=C(CCCNC(=O)OCCF)NCCc1ccccc1 | > 1 | > 50 | > 50 | > 50 | > 50 | > 50 | > 50 | 92 |
| O=C(CCCNC(=O)c1ccccc1)NCCc1ccccc1 | > 1 | > 50 | > 50 | > 50 | > 50 | > 50 | > 50 | 85 |
| CCOC(=O)NCCCCC(=O)NCCc1ccccc1 | > 1 | > 50 | > 50 | > 50 | > 50 | > 50 | > 50 | 83 |
| CCOC(=O)NCCC(=O)NCCCCc1ccccc1 | > 1 | > 50 | > 50 | > 50 | > 50 | > 50 | > 50 | 83 |
| O=C(CCCNC(=S)N1CCCC1=O)NCCc1ccccc1 | > 1 | > 50 | > 50 | > 50 | > 50 | > 50 | > 50 | 94 |
| CCOC(=O)NCCCC(=O)N[C@@H](Cc1ccccc1)C(=O)OC | > 1 | > 50 | > 50 | > 50 | > 50 | > 50 | > 50 | 90 |
| CCOC(=O)NCCCC(=O)Nc1nccs1 | > 1 | > 50 | > 50 | > 50 | > 50 | > 50 | > 50 | 91 |
| O=C(CCCNC(=O)N1CCCC1=O)NCCc1ccccc1 | > 1 | > 50 | > 50 | > 50 | > 50 | > 50 | > 50 | 95 |
| CCSC(=O)NCCCC(=O)NCCc1ccccc1 | > 1 | > 50 | > 50 | > 50 | > 50 | > 50 | > 50 | 76 |
| CCOC(=O)NCCCC(=O)NCCc1cccc(Cl)c1 | > 1 | > 50 | > 50 | > 50 | > 50 | > 50 | > 50 | 75 |
| CCOC(=O)NCCCC(=O)NCCc1cccc(F)c1 | > 1 | > 50 | > 50 | > 50 | > 50 | > 50 | > 50 | 90 |
| CCOC(=O)NCCc1ccccc1 | > 1 | > 50 | > 50 | > 50 | > 50 | > 50 | > 50 | 90 |
| CC(=O)NCCCC(=O)NCCc1ccccc1 | > 1 | > 50 | > 50 | > 50 | > 50 | > 50 | > 50 | 83 |
| CCOC(=O)NCCCC(=O)Nc1nc(-c2cccc([N+](=O)[O-])c2)cs1 | > 1 | > 50 | > 50 | > 50 | > 50 | > 50 | > 50 | 58 |
| CCCCOC(=O)NCCCC(=O)NCCc1ccccc1 | > 1 | > 50 | > 50 | > 50 | > 50 | > 50 | > 50 | 101 |
| COc1cccc2c1C(=O)c1c(O)c3c(c(O)c1C2=O)C[C@@](O)(C(=O)CO)C[C@@H]3O[C@H]1C[C@H](N)[C@H](O)[C@H](C)O1 [DOXORUBICIN] | – | 21.4 | – | 10.7 | – | – | – | – |
| CCOC(=O)NCCCCCC(=O)Nc1ccccc1 | > 1 | > 50 | > 50 | > 50 | > 50 | > 50 | > 50 | – |
| O=C(CCCCCCC(=O)Nc1ccccc1)NO [VORINOSTAT] | – | – | 29.1 | – | – | – | – | – |
| CCC(=O)NCCCC(=O)NCCc1ccccc1 | > 1 | > 50 | > 50 | – | > 50 | > 50 | > 50 | 91 |
